Data reported in ChEMBL document CHEMBL1770075, “Thermal solvent-free synthesis of novel pyrazolyl chalcones and pyrazolines as potential antimicrobial agents” (2011).
Values after ≈ are worked out from the molar mass of the structure shown.

Key:
Format in all cases: functional
Streptococcus pyogenes [1] = test: Bactericidal activity against clinical isolate of Streptococcus pyogenes after 18 to 24 hrs by colony counting method
Pseudomonas aeruginosa [2] = test: Bactericidal activity against Pseudomonas aeruginosa ATCC 27853 after 18 to 24 hrs by colony counting method
How it was run: (§1)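 Colonies were counted after 18–24 h at 35 °C. MBC is the lowest concentration that kills 99.9% of the inoculum.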

[3] = tested on: Trichophyton mentagrophytes; test: Antifungal activity against Trichophyton mentagrophytes after 48 hrs
How it was run: (§2)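 Broth with two-fold serial dilutions of compound was inoculated with 1.6 × 10⁴–6 × 10⁴ c.f.u/ml and incubated at 35 °C. MIC is the lowest concentration that arrests growth. For MFC, 0.1 ml was spread on agar, colonies were counted after 48 h at 35 °C, and the endpoint was the lowest concentration killing 99.9%.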

Talaromyces marneffei [4] = test: Antifungal activity against Penicillium marneffei after 48 hrs by agar diffusion method
Streptococcus pyogenes [5] = test: Antibacterial activity against clinical isolate of Streptococcus pyogenes after 24 hrs by broth dilution method
Talaromyces marneffei [6] = test: Antifungal activity against Penicillium marneffei after 48 hrs; how it was run: as §2
Klebsiella pneumoniae [7] = test: Antibacterial activity against clinical isolate of Klebsiella pneumoniae after 24 hrs by broth dilution method
Aspergillus fumigatus [8] = test: Antifungal activity against Aspergillus fumigatus after 48 hrs by agar diffusion method
Staphylococcus aureus [9] = test: Antibacterial activity against methicillin-resistant Staphylococcus aureus after 24 hrs by disk diffusion method
Klebsiella pneumoniae [10] = test: Antibacterial activity against clinical isolate of Klebsiella pneumoniae after 24 hrs by disk diffusion method
Candida albicans [11] = test: Antifungal activity against Candida albicans after 48 hrs by agar diffusion method
Escherichia coli [12] = test: Antibacterial activity against Escherichia coli ATCC 25922 after 24 hrs by broth dilution method; conditions: ATCC 25922, 24 h
Klebsiella pneumoniae [13] = test: Bactericidal activity against clinical isolate of Klebsiella pneumoniae after 18 to 24 hrs by colony counting method
Pseudomonas aeruginosa [14] = test: Antibacterial activity against Pseudomonas aeruginosa ATCC 27853 after 24 hrs by disk diffusion method
[15] = tested on: Trichophyton mentagrophytes; test: Antifungal activity against Trichophyton mentagrophytes after 48 hrs by agar diffusion method
Escherichia coli [16] = test: Antibacterial activity against Escherichia coli ATCC 25922 after 24 hrs by disk diffusion method
Pseudomonas aeruginosa [17] = test: Antibacterial activity against Pseudomonas aeruginosa ATCC 27853 after 24 hrs by broth dilution method; conditions: ATCC 27853, 24 h
Staphylococcus aureus [18] = test: Bactericidal activity against methicillin-resistant Staphylococcus aureus after 18 to 24 hrs by colony counting method; how it was run: as §1
Staphylococcus aureus [19] = test: Antibacterial activity against methicillin-resistant Staphylococcus aureus after 24 hrs by broth dilution method
Candida albicans [20] = test: Antifungal activity against Candida albicans after 48 hrs; how it was run: as §2
Streptococcus pyogenes [21] = test: Antibacterial activity against clinical isolate of Streptococcus pyogenes after 24 hrs by disk diffusion method
Aspergillus fumigatus [22] = test: Antifungal activity against Aspergillus fumigatus after 48 hrs; how it was run: as §2
Escherichia coli [23] = test: Bactericidal activity against Escherichia coli ATCC 25922 after 18 to 24 hrs by colony counting method; how it was run: as §1

Row | SMILES | MBC (Streptococcus pyogenes [1]) | MBC (Pseudomonas aeruginosa [2]) | MFC [3] | MIC [3] | diameter of the inhibition zone (DIZ) (Talaromyces marneffei [4]) | MIC (Streptococcus pyogenes [5]) | MFC (Talaromyces marneffei [6]) | MIC (Talaromyces marneffei [6]) | MIC (Klebsiella pneumoniae [7]) | diameter of the inhibition zone (DIZ) (Aspergillus fumigatus [8]) | diameter of the inhibition zone (DIZ) (Staphylococcus aureus [9]) | diameter of the inhibition zone (DIZ) (Klebsiella pneumoniae [10]) | diameter of the inhibition zone (DIZ) (Candida albicans [11]) | MIC (Escherichia coli [12]) | MBC (Klebsiella pneumoniae [13]) | diameter of the inhibition zone (DIZ) (Pseudomonas aeruginosa [14]) | diameter of the inhibition zone (DIZ) [15] | diameter of the inhibition zone (DIZ) (Escherichia coli [16]) | MIC (Pseudomonas aeruginosa [17]) | MBC (Staphylococcus aureus [18]) | also measured
1 | Cc1nn(-c2ccccc2)c(Cl)c1/C=C/C(=O)C1C(=O)NC(=O)NC1=O | 25 µg/mL (≈ 67.1 µM) | 25 µg/mL (≈ 67.1 µM) | 25 µg/mL (≈ 67.1 µM) | 12.5 µg/mL (≈ 33.5 µM) | 14.1 mm | 12.5 µg/mL (≈ 33.5 µM) | 25 µg/mL (≈ 67.1 µM) | 12.5 µg/mL (≈ 33.5 µM) | 12.5 µg/mL (≈ 33.5 µM) | 21.3 mm | 20.2 mm | 17.1 mm | 25.5 mm | 12.5 µg/mL (≈ 33.5 µM) | 25 µg/mL (≈ 67.1 µM) | 27.2 mm | 17.1 mm | 24.8 mm | 12.5 µg/mL (≈ 33.5 µM) | 50 µg/mL (≈ 134 µM) | MIC (Staphylococcus aureus [19]): 12.5 µg/mL (≈ 33.5 µM); MFC (Candida albicans [20]): 25 µg/mL (≈ 67.1 µM); MIC (Candida albicans [20]): 12.5 µg/mL (≈ 33.5 µM); diameter of the inhibition zone (DIZ) (Streptococcus pyogenes [21]): 22.2 mm; MFC (Aspergillus fumigatus [22]): 25 µg/mL (≈ 67.1 µM); MIC (Aspergillus fumigatus [22]): 12.5 µg/mL (≈ 33.5 µM); MBC (Escherichia coli [23]): 50 µg/mL (≈ 134 µM)
2 | Cc1nn(-c2ccccc2)c(Cl)c1C1CC(C2C(=O)NC(=O)NC2=O)=NN1 (stereo not drawn) | 100 µg/mL (≈ 259 µM) | 100 µg/mL (≈ 259 µM) | 100 µg/mL (≈ 259 µM) | 50 µg/mL (≈ 129 µM) | 13.1 mm | 50 µg/mL (≈ 129 µM) | 100 µg/mL (≈ 259 µM) | 50 µg/mL (≈ 129 µM) | 50 µg/mL (≈ 129 µM) | 16.8 mm | 15.3 mm | 14.7 mm | 20.4 mm | 50 µg/mL (≈ 129 µM) | > 100 µg/mL | 20.1 mm | 16 mm | 19.2 mm | 50 µg/mL (≈ 129 µM) | > 100 µg/mL | MIC (Staphylococcus aureus [19]): 100 µg/mL (≈ 259 µM); MFC (Candida albicans [20]): 100 µg/mL (≈ 259 µM); MIC (Candida albicans [20]): 50 µg/mL (≈ 129 µM); diameter of the inhibition zone (DIZ) (Streptococcus pyogenes [21]): 16.8 mm; MFC (Aspergillus fumigatus [22]): 100 µg/mL (≈ 259 µM); MIC (Aspergillus fumigatus [22]): 50 µg/mL (≈ 129 µM); MBC (Escherichia coli [23]): > 100 µg/mL
3 | Cc1nn(-c2ccccc2)c(Cl)c1C1CC(C2C(=O)N(C)C(=O)N(C)C2=O)=NN1 (stereo not drawn) | 50 µg/mL (≈ 121 µM) | 100 µg/mL (≈ 241 µM) | 100 µg/mL (≈ 241 µM) | 25 µg/mL (≈ 60.3 µM) | 14.2 mm | 25 µg/mL (≈ 60.3 µM) | > 100 µg/mL | 50 µg/mL (≈ 121 µM) | 50 µg/mL (≈ 121 µM) | 17.4 mm | 16.5 mm | 15.7 mm | 20.8 mm | 25 µg/mL (≈ 60.3 µM) | 100 µg/mL (≈ 241 µM) | 21.8 mm | 16.9 mm | 19.6 mm | 50 µg/mL (≈ 121 µM) | 100 µg/mL (≈ 241 µM) | MIC (Staphylococcus aureus [19]): 50 µg/mL (≈ 121 µM); MFC (Candida albicans [20]): 100 µg/mL (≈ 241 µM); MIC (Candida albicans [20]): 25 µg/mL (≈ 60.3 µM); diameter of the inhibition zone (DIZ) (Streptococcus pyogenes [21]): 17.1 mm; MFC (Aspergillus fumigatus [22]): 100 µg/mL (≈ 241 µM); MIC (Aspergillus fumigatus [22]): 25 µg/mL (≈ 60.3 µM); MBC (Escherichia coli [23]): 100 µg/mL (≈ 241 µM)
4 | Cc1nn(-c2ccccc2)c(Cl)c1/C=C/C(=O)C1C(=O)N(C)C(=O)N(C)C1=O | 50 µg/mL (≈ 125 µM) | 100 µg/mL (≈ 249 µM) | 50 µg/mL (≈ 125 µM) | 25 µg/mL (≈ 62.4 µM) | 14.8 mm | 25 µg/mL (≈ 62.4 µM) | 50 µg/mL (≈ 125 µM) | 25 µg/mL (≈ 62.4 µM) | 50 µg/mL (≈ 125 µM) | 18.6 mm | 17.3 mm | 16.1 mm | 21.3 mm | 25 µg/mL (≈ 62.4 µM) | 100 µg/mL (≈ 249 µM) | 25.2 mm | 17.2 mm | 22.2 mm | 25 µg/mL (≈ 62.4 µM) | 50 µg/mL (≈ 125 µM) | MIC (Staphylococcus aureus [19]): 25 µg/mL (≈ 62.4 µM); MFC (Candida albicans [20]): 50 µg/mL (≈ 125 µM); MIC (Candida albicans [20]): 25 µg/mL (≈ 62.4 µM); diameter of the inhibition zone (DIZ) (Streptococcus pyogenes [21]): 20.1 mm; MFC (Aspergillus fumigatus [22]): 50 µg/mL (≈ 125 µM); MIC (Aspergillus fumigatus [22]): 25 µg/mL (≈ 62.4 µM); MBC (Escherichia coli [23]): 50 µg/mL (≈ 125 µM)
